Assay [1] concerns Mus musculus. Nature of the assay: Cardioprotective effect in calsequestrin transgenic mouse model of severe cardiomyopathy and heart failure assessed as improvement of echocardiography-derived fractional shortening at 3.3 uM, sc administered per day via minipump measured after 28 days by transthoracic echocardiographic analysis. It counts as functional. A digest of the protocol: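 CSQ-overexpressing transgenic mice (lethal heart failure near 3 months); analogue dissolved at 3.3 μM in sterile saline/PBS pH 7.4 (200 μL pump load), sterile-filtered, infused subcutaneously by mini-osmotic pump at 6 μL/day for 28 days; vehicle-infused CSQ controls. Under 1% isoflurane, M-mode echocardiography gave LVEDD, LVESD and FS ((LVEDD-LVESD)/LVEDD), averaged over >3 cardiac cycles; one-way ANOVA with post-test.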

In assay [2] the target is T1, P2Y purinoceptor 1 (Homo sapiens, UniProt P47900). Kind of assay: Activation of human P2Y1 receptor expressed in human 1321N1 cells assessed as induction of calcium flux up to 10 uM by FLIPR assay. It counts as functional, cell-based. The essentials:
(§1)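 1321N1 human astrocytoma cells stably expressing hP2Y1, grown overnight at 37 °C, 5% CO2 (to ~80% confluency), loaded with calcium-4 dye plus probenecid (no wash), 1 h at rt. Compounds diluted in Hank's buffer pH 7.2, tested up to 10 μM; FLIPR-Tetra at rt, ex 485/em 525 nm, duplicates. Response is peak fluorescence minus pre-exposure basal.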

The next assay has as its system 1321-N1. Kind of assay: Induction of calcium flux in human 1321N1 cells at 10 uM by FLIPR assay. It counts as functional, cell-based. For orientation: Calcium assays in cells follow changes in intracellular calcium, usually with a dye or a luminescent sensor.
For assay [3], the system named is Mus musculus. Nature of the assay: Cardioprotective effect in calsequestrin transgenic mouse model of heart failure assessed as increased shortening of heart septum and left ventricular free wall at 3.3 uM, sc administered per day via minipump measured after 28 days by transthoracic echocardiographic analysis. It counts as functional, organism-based. A digest of the protocol:
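Calsequestrin-overexpressing transgenic mice (hypertrophy, lethal heart failure near 3 months). Compound at 3.3 μM in sterile saline/PBS pH 7.4, filter-sterilized, infused subcutaneously via osmotic minipump at 6 μL/day for 28 days; saline-infused controls. Under 1% isoflurane, M-mode echocardiography gave LVEDD, LVESD and FS = (LVEDD−LVESD)/LVEDD, averaged over >3 cardiac cycles; mean ± SE, one-way ANOVA with post-test.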

The target in assay [4] is T1, P2Y purinoceptor 1. Kind of assay: Activation of human P2Y1 receptor expressed in human 1321N1 cells assessed as induction of calcium flux by FLIPR assay. The format is functional, cell-based.
Assay [5] has as its target T1, P2Y purinoceptor 1. Kind of assay: Agonist activity at human P2Y1 receptor expressed in human 1321N1 cells by PLC assay. It counts as functional, cell-based.
For assay [6], the target named is T1, P2Y purinoceptor 1. Kind of assay: Activation of human P2Y1 receptor expressed in human 1321N1 cells assessed as induction of calcium flux by FLIPR assay relative to 2-MeSADP. It counts as functional, cell-based. The essentials: as §1

The EC50 is the concentration at which the effect is half-maximal.

Structures are written as SMILES. Calls of active or inactive are those of the source. The rule behind the calls is not given here.

T1 sequence (P47900 whole entry): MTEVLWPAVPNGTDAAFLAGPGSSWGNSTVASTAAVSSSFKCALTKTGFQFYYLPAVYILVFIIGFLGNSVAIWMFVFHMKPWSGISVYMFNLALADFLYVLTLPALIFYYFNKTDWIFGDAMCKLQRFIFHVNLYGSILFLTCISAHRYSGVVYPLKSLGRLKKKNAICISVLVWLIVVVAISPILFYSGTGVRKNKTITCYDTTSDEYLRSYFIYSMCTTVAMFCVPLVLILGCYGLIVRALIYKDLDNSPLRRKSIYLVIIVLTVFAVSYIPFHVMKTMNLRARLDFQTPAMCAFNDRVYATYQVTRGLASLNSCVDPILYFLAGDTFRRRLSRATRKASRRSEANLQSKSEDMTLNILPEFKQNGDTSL

Regarding `Nc1ncnc2c1ncn2[C@H]1[C@H](O)[C@H](O)[C@@]2(CCP(=O)(O)O)C[C@H]12`, the Activity in the assay on Mus musculus [1] came to 11.15%. At P2Y purinoceptor 1 [2], the result was inactive.
As for `CSc1nc(N)c2ncn([C@@H]3O[C@H](COP(=O)(O)OP(=O)(O)O)[C@@H](O)[C@H]3O)c2n1`, in the assay on 1321-N1, the outcome was inactive.
`Nc1nc(Cl)nc2c1ncn2[C@H]1[C@H](O)[C@H](O)[C@@]2(/C=C/P(=O)(O)O)C[C@H]12`: in the assay with Mus musculus [1], the Activity stood at 12.12%. Besides, at P2Y purinoceptor 1 [2], the outcome was inactive.
Take `Nc1nc(Cl)nc2c1ncn2[C@H]1[C@H](O)[C@H](O)[C@@]2(CP(=O)(O)O)C[C@H]12`: in the assay on Mus musculus [1], the Activity is listed as 20.25%. Besides, on P2Y purinoceptor 1 [2], the result was inactive. Further, the result in the assay on Mus musculus [3] was Active.
`Nc1nc(Cl)nc2c1ncn2[C@H]1[C@H](O)[C@H](O)[C@@]2(CCP(=O)(O)O)C[C@H]12`: in the assay on Mus musculus [1], the Activity was 19.26%. In addition, the result at P2Y purinoceptor 1 [2] was inactive.
On the same counts, the results for `CP(=O)(O)C[C@]12C[C@@H]1[C@@H](n1cnc3c(N)nc(Cl)nc31)[C@H](O)[C@@H]2O` are 15% and “inactive”.
Take `Nc1nc(Cl)nc2c1ncn2[C@H]1[C@H](O)[C@H](O)[C@@]2(COP(=O)(O)O)C[C@H]12`: in the assay on Mus musculus [1], the Activity stood at 15.47%. Besides, the concentration for a half-maximal effect (EC50) on P2Y purinoceptor 1 [4] was 722 nM; on P2Y purinoceptor 1 [5], 1890 nM. Besides, at P2Y purinoceptor 1 [6], the %max amounted to 80%.
In the case of `Nc1ncnc2c1ncn2[C@H]1[C@H](O)[C@H](O)[C@@]2(/C=C/P(=O)(O)O)C[C@H]12`, the Activity in the assay with Mus musculus [1] worked out at 13.88%. Moreover, on P2Y purinoceptor 1 [2], the result was inactive.
On the same counts, the results for `Nc1ncnc2c1ncn2[C@H]1[C@H](O)[C@H](O)[C@@]2(CP(=O)(O)O)C[C@H]12` are 16.23% and “inactive”.
